Data reported in article PMC3987869 (Journal of medicinal chemistry, 2013).
“Also recorded” adds a separate entry of the source. Read-outs that look alike come from different tables or passages of the source. Blank lines part the entries; values can stand above or below the compound they belong to.

What was measured:
ABHD6 [1] = biological target: T1, ABHD6 (Mus musculus, UniProt Q8R2Y0); test: in vivo ABHD6 inhibition in mouse brain, gel-based competitive ABPP; settings: for brain ABHD6 inhibition: 1 mg kg^-1 (20: all doses tested, 0.1-1 mg kg^-1)
T1 sequence (Q8R2Y0 1-336): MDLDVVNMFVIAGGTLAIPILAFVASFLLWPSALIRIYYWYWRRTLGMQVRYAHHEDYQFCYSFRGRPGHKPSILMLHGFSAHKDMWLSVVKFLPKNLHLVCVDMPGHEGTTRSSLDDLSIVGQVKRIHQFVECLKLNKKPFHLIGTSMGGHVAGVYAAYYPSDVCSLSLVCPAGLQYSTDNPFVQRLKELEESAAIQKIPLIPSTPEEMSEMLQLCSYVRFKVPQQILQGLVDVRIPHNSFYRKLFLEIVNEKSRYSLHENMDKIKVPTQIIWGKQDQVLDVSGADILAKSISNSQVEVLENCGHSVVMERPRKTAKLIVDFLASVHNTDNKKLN

ABHD6 [2] = biological target: T1, ABHD6; test: in vivo ABHD6 inhibition in mouse liver, gel-based competitive ABPP; settings: 4 hr; for liver ABHD6 inhibition at 1 mg kg^-1: i.p., 1 mg kg^-1, HT-01 gels
ABHD6 [3] = biological target: T1, ABHD6; test: in situ ABHD6 inhibition in Neuro2A cells, gel-based competitive ABPP; type: cell-based; settings: for potency and selectivity in cells: abstract statement; for fold more potent in situ compared to compound 1: versus compound 1
[4] = tested on: mouse brain membrane SH enzymes; type: biochemical; settings: FP-Rh; for Off-targets (1 μM): 1 μM compound; for Off-targets (10 μM): 10 μM compound
Procedure, shortened: (§1)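 Mouse brain membrane fraction was prepared by Dounce homogenisation in PBS pH 7.5, a 1,400 × g spin, then a 100,000 × g pellet (45 min). Membranes at 1 mg/mL were preincubated with test compound for 30 min at 37 °C, then labelled with FP-rhodamine (1 μM final, 30 min, 37 °C). Samples were quenched in SDS-PAGE loading buffer, run on 10% SDS-PAGE and scanned for in-gel fluorescence.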

endogenous ABHD6 = biological target: T2, endogenous ABHD6 (Mus musculus, UniProt Q8R2Y0); test: gel-based competitive ABPP; type: biochemical; settings: versus compound 1
T2 sequence (Q8R2Y0 1-336): T1 sequence (Q8R2Y0 1-336)

[5] = biological target: T3, other brain and liver SHs (CES1, FAAH) (Mus musculus, UniProt O08914); type: in vivo; settings: for lowest oral dose with cross-reactivity with FAAH in the brain: oral gavage
T3 sequence (O08914 1-579): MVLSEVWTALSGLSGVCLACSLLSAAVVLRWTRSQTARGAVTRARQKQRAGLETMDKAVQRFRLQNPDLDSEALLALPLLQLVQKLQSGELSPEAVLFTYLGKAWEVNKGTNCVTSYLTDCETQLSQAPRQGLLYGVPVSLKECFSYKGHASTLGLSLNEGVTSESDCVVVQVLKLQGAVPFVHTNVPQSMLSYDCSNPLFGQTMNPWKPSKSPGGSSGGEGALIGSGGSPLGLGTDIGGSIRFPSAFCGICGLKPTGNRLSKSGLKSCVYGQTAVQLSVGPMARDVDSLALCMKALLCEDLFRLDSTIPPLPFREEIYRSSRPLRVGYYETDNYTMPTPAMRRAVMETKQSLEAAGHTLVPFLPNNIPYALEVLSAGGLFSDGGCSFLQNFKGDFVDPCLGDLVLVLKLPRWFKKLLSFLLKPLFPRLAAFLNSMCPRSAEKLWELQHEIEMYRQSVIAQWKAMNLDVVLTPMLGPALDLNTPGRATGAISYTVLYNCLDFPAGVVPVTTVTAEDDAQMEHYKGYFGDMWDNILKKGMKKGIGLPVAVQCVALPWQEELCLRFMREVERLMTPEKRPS
Procedure, shortened: (§2)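 Mice were dosed i.p. in 18:1:1 saline/ethanol/PEG40 (10 μL g-1) or by oral gavage in PEG300 (4 μL g-1). After 4 hr they were anaesthetised with isoflurane and killed by cervical dislocation. Brain and liver were Dounce-homogenised in PBS pH 7.5, and membrane fractions (100,000 × g pellet) were labelled with FP-rhodamine or HT-01 (1 μM, 30 min, 37 °C). Readout was SDS-PAGE with in-gel fluorescence.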

[6] = tested on: other SHs detected in Neuro2A cells; test: ABPP-SILAC of Neuro2A cells treated in situ: other serine hydrolases; type: cell-based, mouse; settings: 3 nM, 4 hr
Procedure, shortened: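 Neuro2A cells were grown 10 passages in light or heavy (13C/15N Arg and Lys) SILAC DMEM with 10% dialyzed FCS and 2 mM L-glutamine. Heavy cells received test compound and light cells DMSO (4 hr, 37 °C). Soluble and membrane proteomes (2.0 mg/mL) were labeled with 10 μM FP-biotin (2 hr, 25 °C), mixed 1:1, avidin-enriched, trypsin-digested on bead (12 hr, 37 °C) and analysed by LC-MS/MS. Heavy/light ratios were taken from ≥3 unique peptides per enzyme.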

ABHD6 [7] = biological target: T1, ABHD6; settings: negligible cross-reactivity with FAAH; cited from earlier work
[8] = tested on: other brain and liver SHs (CES1, FAAH); type: in vivo; settings: mouse, i.p., 4 hr, FP-Rh gels
Procedure, shortened: as §2

[9] = biological target: T4, mouse brain membrane SH enzymes (Mus musculus, UniProt O08914); type: biochemical; settings: competitive ABPP, FP-Rh
T4 sequence (O08914 1-579): T3 sequence (O08914 1-579)
Procedure, shortened: as §1

[10] = tested on: Neuro2A membrane proteome; test: click chemistry-ABPP of Neuro2A cells treated in situ with compound 2; type: cell-based, mouse; settings: Neuro2A cells 1 hr, click with azide-Rh
[11] = biological target: T5, Neuro2A membrane proteome (Mus musculus, UniProt Q8R2Y0); test: as above; type: cell-based; settings: Neuro2A cells 1 hr, click with azide-Rh
T5 sequence (Q8R2Y0 1-336): T1 sequence (Q8R2Y0 1-336)

[12] = Table 1, mouse brain membrane proteome

Structure (SMILES): O=C(N1CCCCC1c1ccccc1)n1cc(-c2ccc(-c3ccc(CO)cc3)cc2)nn1 (centres unmarked) [Compound 10]
Off-targets (1 μM) ([4]; mouse brain SHs): none
Off-targets (10 μM) ([4]; Table 2, mouse brain SHs): FAAH, LYPLA1, LYPLA2

Structure (SMILES): O=C(c1cccc(-c2ccc(-c3cn(C(=O)N4CCCCC4c4ccccc4)nn3)cc2)c1)N1CCCCC1 (centres unmarked) [Compound 11, (2-Phenylpiperidin-1-yl)(4-(3′-(piperidine-1-carbonyl)-[1,1′-biphenyl]-4-yl)-1H-1,2,3-triazol-1-yl)methanone]
dose to completely block ABHD6 in the brain (i.p.) (ABHD6 [1]; i.p., 4 hr): ~40 mg/kg
inhibition at 20 mg/kg (ABHD6 [1]; ip, read-out: brain ABHD6 inhibition at 20 mg kg^-1): > 70%
dose producing complete blockade of brain ABHD6 (p.o.) (ABHD6 [1]; p.o., PEG300, 4 hr): 40 mg/kg
doses giving near-complete blockade of ABHD6 in the liver (i.p.) (ABHD6 [2]): 5 to 10 mg/kg
fold more potent in situ compared to compound 1 (ABHD6 [3]): ~5 fold
Off-targets (1 μM) ([4]; mouse brain SHs): none
Off-targets (10 μM) ([4]; Table 2, mouse brain SHs): LYPLA1, LYPLA2
fold more potent in vitro compared to compound 1 (endogenous ABHD6): ~10 fold
cross-reactivity with FAAH in brain in vivo ([5]; i.p., 1-40 mg kg^-1, 4 hr): negligible
cross-reactivity against the ∼50 other SHs (ABPP-SILAC) [6]: < 50%

Structure (SMILES): O=C(N1CCCCC1c1ccccc1)n1cc(-c2ccc(-c3cccc(CO)c3)cc2)nn1 (centres unmarked) [Compound 9, (4-(3′-(Hydroxymethyl)-[1,1′-biphenyl]-4-yl)-1H-1,2,3-triazol-1-yl)(2-phenylpiperidin-1-yl)methanone]
brain ABHD6 inhibition (ABHD6 [1]; i.p., 4 hr): completely inactivated; also recorded: near-complete inactivation
liver ABHD6 inhibition at 1 mg kg^-1 (ABHD6 [2]): near-complete blockade; also recorded: near-complete inactivation
potency and selectivity in cells (ABHD6 [3]): < 5 nM
fold more potent in situ compared to compound 1 (ABHD6 [3]): ~5 fold
Off-targets (1 μM) ([4]; mouse brain SHs): none
Off-targets (10 μM) ([4]; Table 2, mouse brain SHs): FAAH, LYPLA1, LYPLA2
fold more potent in vitro compared to compound 1 (endogenous ABHD6): ~10 fold
lowest oral dose with cross-reactivity with FAAH in the brain [5]: 10 mg/kg
inhibition of off-target carboxylesterase-1 (CES1) in vivo [8]: inhibited
cross-reactivity against the ∼50 other SHs (ABPP-SILAC) [6]: < 50%

Structure (SMILES): C#CCOCCCc1ccc(C2CCCCN2C(=O)n2cc(-c3ccc(-c4ccc(OC)cc4)cc3)nn2)cc1 (centres unmarked) [Compound 2]
concentrations cross-reactive with FAAH in mouse brain proteome [9]: 0.4 to 10 µM
concentrations with limited cross-reactivity (60 kDa protein, likely FAAH) [10]: 80 to 600 nM
lowest concentration at which the ∼35 kDa target (ABHD6) was detected [11]: 10 nM

Structure (SMILES): O=C(c1ccc(-c2ccc(-c3cn(C(=O)N4CCCCC4c4ccccc4)nn3)cc2)cc1)N1CCCCC1 (centres unmarked) [Compound 12]
Off-targets (1 μM) ([4]; mouse brain SHs): none
Off-targets (10 μM) ([4]; Table 2, mouse brain SHs): LYPLA1, LYPLA2

Structure (SMILES): NC(=O)c1ccc(-c2ccc(-c3cn(C(=O)N4CCCCC4c4ccccc4)nn3)cc2)cc1 (centres unmarked) [Compound 13]
Off-targets (1 μM) ([4]; mouse brain SHs): none
Off-targets (10 μM) ([4]; Table 2, mouse brain SHs): FAAH, LYPLA1, LYPLA2

Structure (SMILES): O=C(O)c1cccc(-c2ccc(-c3cn(C(=O)N4CCCCC4c4ccccc4)nn3)cc2)c1 (centres unmarked) [Compound 21]
Off-targets (1 μM) ([4]; mouse brain SHs): APEH, LYPLA1, and LYPLA2
Off-targets (10 μM) ([4]; Table 2, mouse brain SHs): FAAH, APEH, LYPLA1, LYPLA2

Structure (SMILES): O=C(c1ccc(-c2ccc(-c3cn(C(=O)N4CCCCC4Cc4ccccc4)nn3)cc2)cc1)N1CCCCC1 (centres unmarked) [Compound 5]
Off-targets (10 μM) [4, 12]: none

Now from value to compound, other results behind:

brain ABHD6 inhibition (ABHD6 [1]; i.p., 4 hr): negligible inhibition
potency and selectivity in cells (ABHD6 [3]): < 5 nM
fold more potent in situ compared to compound 1 (ABHD6 [3]): ~5 fold
Off-targets (1 μM) ([4]; mouse brain SHs): none
Off-targets (10 μM) ([4]; Table 2, mouse brain SHs): FAAH, DAGLβ
fold more potent in vitro compared to compound 1 (endogenous ABHD6): ~10 fold
lowest oral dose with cross-reactivity with FAAH in the brain [5]: 10 mg/kg
Structure (SMILES): O=C(O)c1cccc(-c2ccc(-c3cn(C(=O)N4CCCCC4Cc4ccccc4)nn3)cc2)c1 (centres unmarked) [Compound 20, 4′-(1-(2-Benzylpiperidine-1-carbonyl)-1H-1,2,3-triazol-4-yl)-[1,1′-biphenyl]-3-carboxylic acid]
liver ABHD6 inhibition at 1 mg kg^-1 (ABHD6 [2]): near-complete blockade; also recorded: near-complete inactivation
cross-reactivity against the ∼50 other SHs (ABPP-SILAC) [6]: < 50%

Off-targets (10 μM) [4, 12]: FAAH
Structure (SMILES): COc1ccc(-c2ccc(-c3cn(C(=O)N4CCCCC4c4ccccc4)nn3)cc2)cc1 (centres unmarked) [Compound 1]
concentration that completely inactivates ABHD6 in living cells (ABHD6 [7]): 25 nM

Off-targets (1 μM) ([4]; mouse brain SHs): none
Off-targets (10 μM) ([4]; Table 2, mouse brain SHs): FAAH
Structure (SMILES): O=C(O)c1cccc(-c2ccc(-c3cn(C(=O)N4CCCCC4CCc4ccccc4)nn3)cc2)c1 (centres unmarked) [Compound 22]

Off-targets (10 μM) [4, 12]: MGLL
Structure (SMILES): COc1ccccc1-c1ccc(-c2cn(C(=O)N3CCCCC3Cc3ccccc3)nn2)cc1 (centres unmarked) [Compound 3]

Off-targets (10 μM) [4, 12]: none
Structure (SMILES): O=C(N1CCCCC1Cc1ccccc1)n1cc(-c2ccc(-c3cccc(CO)c3)cc2)nn1 (centres unmarked) [Compound 4]

Off-targets (10 μM) [4, 12]: FAAH, MGLL
Structure (SMILES): COc1ccccc1-c1ccc(-c2cn(C(=O)N3CCCCC3c3ccccc3)nn2)cc1 (centres unmarked) [Compound 6]

Off-targets (1 μM) ([4]; mouse brain SHs): none
Off-targets (10 μM) ([4]; Table 2, mouse brain SHs): FAAH, LYPLA1, LYPLA2
Structure (SMILES): O=C(N1CCCCC1c1ccccc1)n1cc(-c2ccc(-c3ccccc3CO)cc2)nn1 (centres unmarked) [Compound 8]
